Screens deposited in PubChem BioAssay by The Scripps Research Institute Molecular Screening Center.
The list is not random: actives were taken first. Their share in the collection is about 2.8%.
PAFAH1B3 FP inh = blocks human PAF acetylhydrolase 1B catalytic subunit 3; inhibition, % at 3.39 µM; recombinant PAFAH1B3, FP-rhodamine probe, fluorescence polarization; actives 0.28% (n = 340,000);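 active = inhibition above the screen-wide average of all tested compounds plus 3 SD, cut at about 25% in these data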;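 note: 0% = enzyme with DMSO only and 100% = wells lacking PAFAH1B3 protein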
HTRA1 inhibitor = inhibitors of human serine peptidase HTRA1; actives 0.5% (n = 340,000); recombinant HTRA1, FP-rhodamine activity-based probe, fluorescence polarization; inhibition, % at 5.96 µM; in the data active = inhibition above about 36%;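 note: 0% = enzyme with DMSO and 100% = wells lacking enzyme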
Target sequence (Q92743 whole entry, looked up): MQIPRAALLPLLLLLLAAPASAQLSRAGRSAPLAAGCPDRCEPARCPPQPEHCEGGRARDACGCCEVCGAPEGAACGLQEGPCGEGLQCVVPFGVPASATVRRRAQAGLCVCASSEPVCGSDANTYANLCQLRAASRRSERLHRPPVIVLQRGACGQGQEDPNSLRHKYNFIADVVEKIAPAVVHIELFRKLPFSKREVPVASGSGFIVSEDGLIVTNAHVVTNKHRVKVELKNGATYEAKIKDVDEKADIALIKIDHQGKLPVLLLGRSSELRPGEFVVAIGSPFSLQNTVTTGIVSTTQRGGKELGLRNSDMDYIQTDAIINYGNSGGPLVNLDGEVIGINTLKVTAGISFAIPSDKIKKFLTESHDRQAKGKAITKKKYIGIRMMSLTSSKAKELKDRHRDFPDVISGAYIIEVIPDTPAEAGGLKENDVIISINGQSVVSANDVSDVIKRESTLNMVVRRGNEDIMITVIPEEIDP
PAFAH2 inh = PAFAH2 (human) inhibition | Q99487 | recombinant PAFAH2, FP-rhodamine activity probe, fluorescence polarization | inhibition, % at 3.39 µM | actives 0.99% (n = 340,000);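 active = inhibition above the mean over all tested compounds plus 3 SD, cut at about 30% in these data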;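 note: inhibitors block probe labeling of enzyme so polarization drops; 0% = enzyme with DMSO and 100% = wells lacking PAFAH2 protein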
PAFAH1B2 inh = PAFAH1B2 (human) inhibition; P68402; actives 1.2% (n = 340,000); inhibition, % at 3.39 µM; recombinant PAFAH1B2, FP-rhodamine activity probe, fluorescence polarization;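 active = inhibition above the mean of all tested compounds plus 3 SD, cut at about 24% in these data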;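 note: 0% = enzyme with DMSO and 100% = wells lacking PAFAH1B2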
Target sequence (P68402 whole entry, looked up): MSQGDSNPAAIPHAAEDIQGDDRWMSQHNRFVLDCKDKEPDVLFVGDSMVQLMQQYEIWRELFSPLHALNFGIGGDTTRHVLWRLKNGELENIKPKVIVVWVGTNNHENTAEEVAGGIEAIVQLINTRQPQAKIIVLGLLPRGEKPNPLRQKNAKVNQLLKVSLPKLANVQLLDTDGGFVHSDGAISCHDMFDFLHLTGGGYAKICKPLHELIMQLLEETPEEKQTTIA
ABHD4 inh = inhibitors of mouse ABHD4; Q8VD66; purified mABHD4, FP-Rh probe fluorescence polarization; inhibition, % at 8.92 µM; actives 0.54% (n = 370,000); AID 720543;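 active = inhibition exceeding the mean over every tested compound plus 3 SD, cut at about 30% in these data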;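 note: 0% = plate median of compound wells and 100% = S159A mutant with DMSO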
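System: mouse ABHD4 enzyme, wild type / Medium: HEPES pH 7.0, NaCl, Pluronic buffer / Reagent: FP-Rh activity-based fluorescent probe / Control set: S159A mutant high control, sample median low control / Detection: fluorescence polarization with parallel and perpendicular emission, 525/598 nm / Schedule: 45 min + 60 min at 25 °C / Compound dosing: 8.92 µM, single dose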
pPAFAH inh = pPAFAH (human) enzyme inhibition | recombinant pPAFAH, FP-rhodamine probe fluorescence polarization | actives 1.5% (n = 330,000) | inhibition, % at 3.39 µM | Q13093;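 active = inhibition above the mean inhibition across the screen plus 3 SD, cut at about 25% in these data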;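 note: inhibitors block binding of the rhodamine activity-based probe so polarization drops; 0% = enzyme with DMSO and 100% = wells lacking pPAFAH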
Active calls of the source: *; nt = not tested or not shown.

SMILES | PAFAH1B3 FP inh | HTRA1 inhibitor | PAFAH2 inh | PAFAH1B2 inh | ABHD4 inh | pPAFAH inh
O=C1NC(=O)[C@]2(Cc3ccccc3N3CCN(c4ccccc4)CC32)C(=O)N1c1ccccc1 (stereo not given in full) | 3 | 10 | 20 | 4 | -7 | 28*
Cc1ccc(S(=O)(=O)NP(=O)(Oc2ccccc2)Oc2ccccc2)cc1 | 24 | -3 | 2 | 46* | -1 | -2
CCCCn1c(NC(=O)c2ccco2)c(C(=O)OCC)c2nc3ccccc3nc21 | 54* | -7 | 17 | 25* | -16 | 2
Cc1ccc(C(=O)NCCN2CCC3(CC2)C(=O)NCN3c2ccccc2)cc1 | nt | nt | nt | nt | 1 | nt
CCOC(=O)c1c(-n2c(C)cc(C=C3C(=O)NC(=S)NC3=O)c2C)sc2c1CCCC2 | 1 | 4 | 7 | -4 | nt | 25*
O=C1NC(=O)N(Cc2ccc(F)cc2)C(=O)/C1=C\c1ccc([N+](=O)[O-])s1 | 22 | 43* | 56* | 34* | -65 | 26*
CCOc1cccc(OCC)c2c(C)[n+](CC3CCCO3)c(C)c1-2 (stereo not given) | 6 | 50* | 32* | 15 | nt | 19
O=P(NS(=O)(=O)c1ccc(Cl)cc1)(Oc1ccccc1)Oc1ccccc1 | 7 | -9 | -4 | 84* | 2 | 1
O=c1[nH]c(=S)n(Cc2ccc(F)cc2)c(O)c1C=NCC1CCCO1 (stereo not given) | 1 | -7 | 3 | 34* | 3 | 1
CCOCCCn1c(N)c(C(=O)Nc2sc3c(c2C(=O)OC)CCCC3)c2nc3ccccc3nc21 | 52* | 7 | 35* | 31* | -31 | 2
NC(Cc1ccccc1)[P+](=O)O (stereo not given) | nt | nt | nt | nt | 7 | nt
O=C(Oc1ccc([N+](=O)[O-])cc1)N1CCC(N2CCCCC2)CC1 | -2 | 0 | 19 | 1 | 1 | 34*
Cc1ccc(N2C(=O)/C(=C/c3ccc(CN(CCC#N)S(C)(=O)=O)o3)C(=O)NC2=S)cc1 | 2 | 18 | 33* | -5 | nt | 28*
O=C(NC1CCCCC1)N1Cc2ccc(Br)cc2-n2nncc2C1 | nt | nt | nt | nt | -1 | nt
COc1cc(C=C2C(=O)NC(=O)NC2=O)ccc1OCc1ccc([N+](=O)[O-])cc1 | 2 | -2 | 7 | 26* | 2 | nt
CN(C)c1ccc(/C=C2/C(=O)NC(=O)N(Cc3ccco3)C2=O)cc1 | 10 | -1 | 9 | 0 | -12 | 9
Cc1c(C(c2ccc(Br)cc2)c2c(O)c3ccccc3oc2=O)c(=O)n(-c2ccccc2)n1C (stereo not given) | 3 | -3 | 3 | 1 | 3 | 1
CN1c2ccc(Br)cc2[C@H]2NCC[C@H]2[C@H]1CO | nt | nt | nt | nt | 2 | nt
COC(=O)C1=C(c2ccc(C(C)=O)cc2)C[C@@H]2CC[C@H]1N2C(=O)NCc1ccc(C(F)(F)F)cc1 | 15 | -5 | 5 | 35* | nt | 1
O=C(CN1C(=O)[C@@H](Cc2c[nH]c3ccccc23)N=C(c2ccccc2)c2ccccc21)NC1CCCCC1 | nt | nt | nt | nt | 1 | nt
COc1ccc(CN2C(=O)NC(=O)/C(=C\c3ccco3)C2=O)cc1 | 5 | 15 | 16 | 3 | -19 | 13
c1cncc(-c2ccc3n2Cc2cnnn2-c2ccccc2-3)c1 | nt | nt | nt | nt | 4 | nt
CCC(NC(=O)OCc1ccccc1)P(=O)(Oc1ccccc1)Oc1ccccc1 (stereo not given) | nt | nt | nt | nt | -7 | nt
ClC(Cl)=C(c1ccc(Cl)cc1)c1ccc(Cl)cc1 | -1 | 4 | 2 | 25* | -1 | 6
CCn1nc(-c2cccs2)nc2c(=O)n(C)c(=O)nc1-2 | 74* | 28 | 56* | 47* | nt | nt
SMILES | PAFAH1B3 FP inh | HTRA1 inhibitor | PAFAH2 inh | PAFAH1B2 inh | ABHD4 inh | pPAFAH inh
COC(=O)C1C(OC(=O)c2ccccc2)CC2CCC1[N+]2(C)C (stereo not given) | nt | nt | nt | nt | -1 | nt
COc1ccc2c3c([nH]c2c1)[C@H](C=C(C)C)N1C(=O)[C@@H]2CCCN2C(=O)[C@@H]1C3 | nt | nt | nt | nt | 5 | nt
COc1cccc(C2CCN(CC(=O)Nc3cc(Cl)ccc3OC)CC2O)c1 (stereo not given) | 8 | 0 | -1 | 4 | 2 | 33*
CCc1nn(CC(=O)N2CCC3(CC2)OCCO3)c(=O)c2cccn12 | -2 | 3 | 6 | -2 | -1 | 1
O=C1NC(=O)N(CCc2ccc(F)cc2)C(=O)/C1=C/c1ccco1 | 2 | 31 | -17 | 7 | 16 | 29*
CO[C@H]([C@H](C)/C=C/N(C)C=O)[C@@H](C)C(=O)CC[C@H](C)[C@H](O)[C@H](C)[C@H]1OC(=O)/C=C/C(C)=C/[C@H](O)[C@H](OC)C[C@@H]2C=CC[C@@H](C[C@H](OC)[C@@H](CO)[C@@H](OC)C[C@@H](OC)[C@@H]1C)O2 | nt | nt | nt | nt | -1 | nt
NC(Cc1cc(O)c(O)cc1O)C(=O)O (stereo not given) | nt | nt | nt | nt | nt | 84*
O=c1[nH]c2cc(Cl)ccc2n1C1CCN(Cc2ccc(-c3nc4ccc(F)cc4nc3-c3ccccc3)cc2)CC1 | nt | nt | nt | nt | -9 | nt
COc1ccc(-n2c(/C=C/c3ccc(O)c(OC)c3)nc3ccccc3c2=O)cc1 | 4 | -8 | -3 | -1 | 1 | 13
CC(C)C[C@H]1C(=O)N2CCCC2[C@]2(O)O[C@](NC(=O)[C@@H]3C=C4c5cccc6[nH]cc(c56)CC4N(C)C3)(C(C)C)C(=O)N12 (stereo not given in full) | 39* | 45* | -8 | 15 | nt | 17
O=c1[nH]c(=S)n(Cc2ccc(F)cc2)c(O)c1/C=N/N1CCCCC1 | -7 | -3 | 2 | 32* | 3 | 0
C[C@H]1CNCCN1c1ccc(N2CC[C@@H](O)C2)c(C#N)c1 | nt | nt | nt | nt | 3 | nt
COc1cc(O)c2c(c1)/C=C/C[C@H](O)[C@H](O)[C@@H](O)/C=C/C[C@H](C)OC2=O | nt | nt | nt | nt | -2 | nt
O=P(NS(=O)(=O)c1ccc(Br)cc1)(Oc1ccccc1)Oc1ccccc1 | 0 | -11 | 7 | 78* | -2 | 4
CC(C)C(CN1CCC(C)(c2cccc(O)c2)[C@@H](C)C1)NC(=O)C1Cc2ccc(O)cc2CN1 (stereo not given in full) | nt | nt | nt | nt | -2 | nt
CC(C)OCCCNC(=O)c1c(N)n(CC2CCCO2)c2nc3ccccc3nc12 (stereo not given) | 55* | 22 | 28 | 26* | 4 | 12
CC(=O)Nc1cc(C(=O)N2CCC3(CC2)OCCO3)ccc1S(=O)(=O)c1ccc(C)cc1 | 9 | 5 | 8 | -3 | -4 | 4
CCOC(=O)c1cccc([P+](=O)O)c1 | 5 | 13 | -5 | 3 | 5 | 3
N#CC1c2ccccc2-n2nncc2CN1C(=O)c1cccnc1 (stereo not given) | nt | nt | nt | nt | 4 | nt
O=C1NC(=S)NC(=O)C1=Cc1cccn1-c1ccc(O)cc1 | 5 | 20 | 25 | 6 | 29 | nt
